From ChEMBL document CHEMBL1131568, “Intensely potent doxorubicin analogues: structure-activity relationship” (J Med Chem, 1998)
pIC50: −log10 of the molar value.

Key:
CHO [1] = assay: Drug concentration that inhibit cell growth by 50% compared to un treated control cultures of CHO cells (for 6 days at 37 degree Centigrade); assay type: functional, cell-based; settings: Cricetulus griseus, 144 h
In short: (§1)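 Exponentially growing cells, seeded at 1.5×10^4 cells/mL in McCoy's 5A with 10% FCS, exposed to drug over 2×10^-5 to 2×10^-12 M for 6 days at 37 °C. Cells fixed in 10% formaldehyde, stained with 0.1% crystal violet, and counted by inverted phase-contrast microscopy. IC50 taken from dose-response curves of surviving fraction versus untreated controls; mean of duplicates.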

[2] = Compound was tested for the drug concentration that inhibited cell growth by 50% compared to un treated control cultures of CA 755 cells(murine carcinoma 755 cells); assay type: functional, Mus musculus; in short: as §1
CHO [3] = assay: Compound was tested for the drug concentration that inhibited cell growth by 50% compared to un treated control cultures of CHO /DOX cell line; assay type: functional, cell-based; settings: Cricetulus griseus; in short: as §1
Mus musculus [4] = species: Mus musculus; assay: Compound was tested for the drug concentration that inhibited cell growth by 50% compared to un treated control cultures of Panc 02 cells; assay type: functional, cell-based; settings: Panc02; in short: as §1
[5] = Compound was tested for the drug concentration that inhibited cell growth by 50% compared to untreated control cultures of CA 755 cells(murine carcinoma 755 cells); assay type: functional; settings: Mus musculus; in short: as §1
Mus musculus [6] = species: Mus musculus; assay: Compound was tested for the drug concentration that inhibited cell growth by 50% compared to untreated control cultures of Panc 02 cells; assay type: functional, cell-based; settings: Panc02; in short: as §1

Compound	pIC50 (CHO [1])	IC50 [2]	pIC50 (CHO [3])	pIC50 (Mus musculus [4])	pIC50 [5]	pIC50 (Mus musculus [6])
COc1cccc2c1C(=O)c1c(O)c3c(c(O)c1C2=O)CC(O)(C(=O)CO)CC3OC1CC(NCCC(C)(C)C(OC(C)=O)OC(C)=O)C(O)C(C)O1 (stereo not given)	6.92	90 nM	6.54	7.02		
COc1cccc2c1C(=O)c1c(O)c3c(c(O)c1C2=O)CC(O)(C(=O)CO)CC3OC1CC(NCCCOCCC(OC(C)=O)OC(C)=O)C(O)C(C)O1 (stereo not given)	7.00	90 nM	6.68	7.10		
COc1cccc2c1C(=O)c1c(O)c3c(c(O)c1C2=O)CC(O)(C(=O)CO)CC3OC1CC(NCCCCCC(OC(C)=O)OC(C)=O)C(O)C(C)O1 (stereo not given)	7.59	3.1 nM	7.89	7.85		
COc1cccc2c1C(=O)c1c(O)c3c(c(O)c1C2=O)CC(O)(C(=O)CO)CC3OC1CC(N(C)CCCCC(OC(C)=O)OC(C)=O)C(O)C(C)O1 (stereo not given)	7.19	130 nM	6.73	6.85		
COc1cccc2c1C(=O)c1c(O)c3c(c(O)c1C2=O)CC(O)(C(=O)CO)CC3OC1CC(NCCOCCC(OC(C)=O)OC(C)=O)C(O)C(C)O1 (stereo not given)	7.26		7.02	7.22		
COc1cccc2c1C(=O)c1c(O)c3c(c(O)c1C2=O)CC(O)(C(=O)CO)CC3OC1CC(NCCCCCCCC(OC(C)=O)OC(C)=O)C(O)C(C)O1 (stereo not given)	6.60	14 nM	6.77	6.96		
CCCCCNC1CC(OC2CC(O)(C(=O)CO)Cc3c(O)c4c(c(O)c32)C(=O)c2c(OC)cccc2C4=O)OC(C)C1O (stereo not given)		33 nM		7.00		
COc1cccc2c1C(=O)c1c(O)c3c(c(O)c1C2=O)CC(O)(C(=O)CO)CC3OC1CC(NCCCC(=O)O)C(O)C(C)O1 (stereo not given)	6.69	150 nM	6.02	6.62		
COc1cccc2c1C(=O)c1c(O)c3c(c(O)c1C2=O)CC(O)(C(=O)CO)CC3OC1CC(NCCCCCOC(C)=O)C(O)C(C)O1 (stereo not given)	7.08	140 nM	6.46	7.17		
COc1cccc2c1C(=O)c1c(O)c3c(c(O)c1C2=O)C[C@@](O)(C(=O)CO)C[C@@H]3O[C@H]1C[C@H](N)[C@H](O)[C@H](C)O1 [DOXORUBICIN]					7.85	7.19
